ChEMBL document CHEMBL1147810, “Novel combretastatin analogues endowed with antitumor activity” (J Med Chem, 2006)
One block for each compound: values may come before it. The source made the active and inactive calls. No cut-off for these calls is given here.

Columns and labels:
BMEC = test: Antiproliferative activity against bovine BMEC; format: functional, cell-based; settings: Bos taurus
Summary of the method: (§1)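 Cells plated, then exposed 24 h after seeding to graded drug concentrations for 24 h. Drug removed, 48 h recovery in drug-free medium, surviving cells stained with sulforhodamine B (OD 564). […] BMEC: primary bovine adrenal cultures in DMEM, 20% FCS, heparin, brain extract.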

HUVEC = test: Antiproliferative activity against human HUVEC; format: functional, cell-based; summary of the method: as §1
NCI-H460 [1] = test: Antiproliferative activity against human H460 cells; format: functional, cell-based; summary of the method: as §1
HCT-116 = test: Antiproliferative activity against human HCT116 cells; format: functional, cell-based; summary of the method: as §1
MeWo = test: Antiproliferative activity against human MeWo cells; format: functional, cell-based; summary of the method: as §1
MCF7 = test: Antiproliferative activity against human MCF7 cells; format: functional, cell-based; summary of the method: as §1
MCF7-DOX = test: Antiproliferative activity against doxorubicin-resistant human MCF7-dx cells; format: functional, cell-based; summary of the method: as §1
A2780 [2] = test: Antiproliferative activity against human A2780 cells; format: functional, cell-based; summary of the method: as §1
A2780 [3] = test: Antiproliferative activity against doxorubicin-resistant human A2780-dx cells; format: functional, cell-based; summary of the method: as §1
IGROV-1 = test: Antiproliferative activity against human IGROV1 cells; format: functional, cell-based; summary of the method: as §1
NCI-H460 [4] = test: Antitumor activity in CD1 mice implanted with NCI-H460 xenografts at 60 mg/kg, po; format: functional, organism-based; set-up: dose 60 mg/kg; settings: Homo sapiens
Summary of the method: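 NCI-H460 cells (3.0 × 10⁶ in HBSS) injected sc into right flank of female CD-1 nude mice; groups of eight once tumors reached ~30 mg (day 5). Oral 60 mg/kg twice daily, 5 days/week for 3 weeks; controls got vehicle. Caliper volumes (length × width²/2) twice weekly; toxicity scored as % max body-weight loss; Mann-Whitney U test.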

NCI-H460 [5] = test: Cell cycle arrest in NCI-H460 cells by accumulation at G1/0 phase cell at 3 nM post 24 hrs treatment; format: functional, Homo sapiens
NCI-H460 [6] = test: Cell cycle arrest in NCI-H460 cells by accumulation at G1/0 phase cell at 3 nM post 24 hrs treatment and 24 hrs recovery; format: functional, Homo sapiens
NCI-H460 [7] = test: Cell cycle arrest in NCI-H460 cells by accumulation at G1/0 phase cell at 3 nM post 24 hrs treatment and 48 hrs recovery; format: functional, Homo sapiens
NCI-H460 [8] = test: Cell cycle arrest in NCI-H460 cells by accumulation at S phase cell at 3 nM post 24 hrs treatment
NCI-H460 [9] = test: Cell cycle arrest in NCI-H460 cells by accumulation at G2/M phase cell at 3 nM post 24 hrs treatment
NCI-H460 [10] = test: Cell cycle arrest in NCI-H460 cells by accumulation at S phase cell at 3 nM post 24 hrs treatment and 48 hrs recovery
NCI-H460 [11] = test: Cell cycle arrest in NCI-H460 cells by accumulation at S phase cell at 3 nM post 24 hrs treatment and 24 hrs recovery
NCI-H460 [12] = test: Cell cycle arrest in NCI-H460 cells by accumulation at G2/M phase cell at 3 nM post 24 hrs treatment and 24 hrs recovery
NCI-H460 [13] = test: Cell cycle arrest in NCI-H460 cells by accumulation at G2/M phase cell at 3 nM post 24 hrs treatment and 48 hrs recovery

SMILES: COc1cc(/C=C/c2cc(O)c3cc(C)oc3c2)cc(OC)c1OC
IC50 (BMEC): 12300 nM

SMILES: COc1cc(/C=C\c2cc(OC)c3ccoc3c2)cc(OC)c1OC
IC50 (BMEC): 7500 nM

IC50 (NCI-H460 [1]): 620 nM
IC50 (HCT-116): 3000 nM
IC50 (MCF7): 639 nM
IC50 (MCF7-DOX): 487 nM
IC50 (A2780 [2]): 500 nM
IC50 (A2780 [3]): 750 nM
SMILES: COc1cc(/C=C\c2cc(OP(=O)(O)O)c3ccsc3c2)cc(OC)c1OC
IC50 (HUVEC): 83 nM
IC50 (MeWo): 830 nM
IC50 (IGROV-1): 1610 nM
Activity (NCI-H460 [4]): Active
IC50 (BMEC): 640 nM

SMILES: COc1cc(/C=C\c2ccc3cc[nH]c3c2)cc(OC)c1OC
IC50 (BMEC): 28 nM

SMILES: COc1cc(/C=C/c2cc(O)c3cc(-c4ccccc4)sc3c2)cc(OC)c1OC
IC50 (BMEC): 38000 nM

SMILES: COc1cc(/C=C\c2cc(O)c3cc(-c4ccccc4)oc3c2)cc(OC)c1OC
IC50 (BMEC): > 2000 nM

SMILES: COc1cc(/C=C\c2cc(O)c3c(-c4ccccc4)csc3c2)cc(OC)c1OC
IC50 (BMEC): > 2000 nM

SMILES: COc1cc(/C=C/c2cc(O)c3c(-c4ccccc4)csc3c2)cc(OC)c1OC
IC50 (BMEC): > 20000 nM

SMILES: COc1cc(/C=C\c2cc(O)c3cc(C)sc3c2)cc(OC)c1OC
IC50 (BMEC): 23 nM

SMILES: COc1cc(/C=C\c2cc(O)c3cc(C)oc3c2)cc(OC)c1OC
IC50 (BMEC): 93 nM

SMILES: COc1cc(/C=C\c2cc(O)c3cc(-c4ccccc4)sc3c2)cc(OC)c1OC
IC50 (BMEC): 23000 nM

SMILES: COc1cc(/C=C/c2cc(OC)c3ccoc3c2)cc(OC)c1OC
IC50 (BMEC): 75000 nM

SMILES: COc1ccc(/C=C\c2cc(OC)c(OC)c(OC)c2)cc1O [COMBRETASTATIN A4]
IC50 (HUVEC): 1.5 nM
IC50 (HCT-116): 1.9 nM
IC50 (MeWo): 4 nM
IC50 (MCF7): 2 nM
IC50 (MCF7-DOX): 2.3 nM
IC50 (A2780 [2]): 2.19 nM
IC50 (A2780 [3]): 1.66 nM
IC50 (IGROV-1): 10.3 nM
Activity (NCI-H460 [5]): 8%
Activity (NCI-H460 [6]): 62%
Activity (NCI-H460 [7]): 55%
Activity (NCI-H460 [8]): 12%
Activity (NCI-H460 [9]): 79%
Activity (NCI-H460 [10]): 18%
Activity (NCI-H460 [11]): 22%
Activity (NCI-H460 [12]): 16%
Activity (NCI-H460 [13]): 27%

SMILES: COc1cc(/C=C/c2ccc3cc[nH]c3c2)cc(OC)c1OC
IC50 (BMEC): 1900 nM

SMILES: COc1cc(/C=C/c2cc(O)c3cc(C)sc3c2)cc(OC)c1OC
IC50 (BMEC): 840 nM

SMILES: COc1cc(/C=C/c2cc(O)c3cc(-c4ccccc4)oc3c2)cc(OC)c1OC
IC50 (BMEC): > 20000 nM
